Rows were chosen to be rich in hits. Some 2.8% of all compounds tested hit in one or more screens of this group.
EP2 mod: EP2 receptor (human) modulation | P43116 | induction, % at 25 µM | EP2-expressing cells, cAMP HTRF FRET, PGE2 co-stimulation | 0.83% of 260,000 active | AID 940;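 active means compounds whose cAMP rise, as percent of the full-agonist control response, exceeds 60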;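 further: rat C6 glioma line stably carrying human EP2 under a CMV promoter; the protocol text gives 20 µM as final concentration; 100% = response of wells given 1 µM PGE2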
NPY Y1 blocker: blocks the human neuropeptide Y Y1 receptor; P25929; HEK293-CNG Y1 cells, membrane potential fluorescence; NPY at EC95, then isoproterenol; inhibition, % at 3.6 µM; 1% of 200,000 active; AID 1040;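 active means inhibition above the campaign mean inhibition of all tested compounds plus 3 SD, cut at about 20% in these data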;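 further: 0% = DMSO wells given NPY plus isoproterenol and 100% = isoproterenol alone without NPY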
Target sequence (P25929 whole entry, looked up): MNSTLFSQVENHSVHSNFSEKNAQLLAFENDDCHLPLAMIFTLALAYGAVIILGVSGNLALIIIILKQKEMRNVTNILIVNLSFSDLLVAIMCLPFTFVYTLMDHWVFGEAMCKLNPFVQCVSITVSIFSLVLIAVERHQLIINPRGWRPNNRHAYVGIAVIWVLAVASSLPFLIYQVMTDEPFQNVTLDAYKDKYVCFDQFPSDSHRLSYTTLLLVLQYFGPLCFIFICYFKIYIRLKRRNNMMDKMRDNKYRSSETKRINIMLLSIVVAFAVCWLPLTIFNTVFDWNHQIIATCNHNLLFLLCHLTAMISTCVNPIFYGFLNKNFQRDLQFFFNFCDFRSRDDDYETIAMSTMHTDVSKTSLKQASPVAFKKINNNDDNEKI
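Material: HEK293 cells with Y1 receptor plus CNG channel; times: compound incubation 1 h at room temperature, readout 45 min post-stimulation; signal: fluorescence, membrane potential probe; read-out basis: fluorescence ratio normalized to % inhibition between controls; benchmarks: full-block control isoproterenol-only wells, zero-block control NPY plus isoproterenol wells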
NPY-Y2 antag: NPY-Y2 (human) receptor antagonism; NPY-Y2 expressing cells, antagonist mode; inhibition, % at 2.7 µM; P49146; AID 793; 0.99% of 140,000 active; in the data active means inhibition above about 17%;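 further: 0% = vehicle with agonist challenge and 100% = reference antagonist with challenge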
NPY2 pot ag: potentiates or activates human NPY-Y2 receptor | cells expressing NPY-Y2, potentiator/agonist read-out | activation, % at 3.6 µM | 0.45% of 220,000 active | AID 1359; in the data active means activation above about 27%;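 further: cells stimulated with NPY near EC25 plus isoproterenol at EC100; 0% = vehicle plus submaximal agonist and 100% = vehicle plus saturating agonist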
NPY-Y1 PAM-ag: potentiators or agonists of human neuropeptide Y receptor Y1; 0.37% of 220,000 active; P25929; activation, % at 3.6 µM; NPY-Y1 expressing cells, potentiator/agonist activation; AID 1304; in the data active means activation above about 33%, passing the limit was not always enough;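 further: cells stimulated with NPY at EC10 then isoproterenol at EC100; 0% = low agonist plus stimulus and 100% = saturating agonist plus stimulus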
EP2 antag: blocks the human prostaglandin E2 receptor EP2; 0.52% of 260,000 active; P43116; inhibition, % at 25 µM; C6 glioma cells expressing human EP2, cAMP TR-FRET; cells stimulated with saturating PGE2;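 active means percent inhibition above 40 after rounding to a whole number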;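 further: rat C6 glioma host cells with rolipram phosphodiesterase inhibitor present; the protocol text gives 20 µM as final concentration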
Active calls of the source: *; . = no result given; ! = not active in a repeat.

SMILES	EP2 mod	NPY Y1 blocker	NPY-Y2 antag	NPY2 pot ag	NPY-Y1 PAM-ag	EP2 antag
Cc1ccc2nc(-c3ccc(NC(=S)NC(=O)C(C)C)cc3)sc2c1	-21	-1	-1	13	51*	6
CCCC(c1nnnn1C1CCCC1)N(Cc1cc2c(C)cc(C)cc2[nH]c1=O)C1CCCCC1 (configuration not stated)	20	.	.	.	.	7
CC(C)c1[nH]nc2c1C(c1ccc(F)cc1)C(C#N)=C(N)O2 (configuration not stated)	-111	.	.	.	.	11
CC(=O)Nc1ccc2nc(SCC(=O)O)sc2c1	38	-4	12	2	12	14
Cc1ccc(NC(=S)N(Cc2cc3c(C)ccc(C)c3[nH]c2=O)CC2CCCO2)cc1 (configuration not stated)	16	.	.	.	.	10
NC(=O)c1nsc(C(=O)N(CC(=O)NCc2ccc(F)cc2)c2ccc3c(c2)OCO3)c1N	-17	.	.	.	.	11
CCOC(=O)c1c(N)n(-c2ccc(N)cc2)c2nc3ccccc3nc12	16	2	-1	13	21	10
COc1ccc(OC)c(CNC(=O)Cc2c(C(=O)O)[nH]c3ccccc23)c1	16	-6	4	13	64*	4
CC1Cc2nc(SCC(=O)NC3CCCCC3)n(C)c(=O)c2S1 (configuration not stated)	12	8	9	2	-21	98*
CCCc1nc2sc3c(=O)[nH]cnc3c2c2c1CCCC2	72*	.	.	-7	-4	7
COc1ccc(C(=O)c2ccc(Cl)cc2)cc1	-2	3	4	-9	-9	7
C=CCc1cc(C)ccc1OCCOCCC(C(=O)OCC)C(=O)OCC	62*	2	1	6	-37	13
C[n+]1c(/C=C/c2ccc3c(c2)OCO3)ccc2ccccc21	5	0	.	6	11	4
Nc1[nH]n2c(=O)c3c(nc2c1N=Nc1ccc(Cl)cc1)CCCC3	64*	5	1	11	-12	11
Cc1ccc(F)cc1NC(=O)C1CCN(c2nc3ccccc3n2C)CC1	-18	.	.	.	.	.
O=C(CSC1=NN=C(c2ccccc2)Cn2c1cc1sccc12)N1CCOCC1	-64	.	.	.	.	.
CC(C)(C)NC(=O)c1cccc2c1OC(C)(C)C2	40	4	2	7	10	5
CC(C)(C)C(=O)Nc1ccc(Oc2ccc3c(c2)C(=O)N(c2ccc(O)cc2)C3=O)cc1	3	-1	-1	0	24	10
Cc1ccc(C(C2=C(O)CC(C)(C)CC2=O)C2C(=O)CC(C)(C)CC2=O)s1 (configuration not stated)	-8	-4	2	-5	-4	30
N/C(=N\OC(=O)COc1ccc2ccccc2c1Br)c1ccccn1	62*	13	.	-18	-24	22
CC(=O)c1sc(-c2ccccc2)cc1NS(=O)(=O)c1ccc(C)cc1	-9	.	.	8	-6	74*
Cc1cc(C)n(-c2nc(SCCN(C)C)c3c4c(sc3n2)COC(C)(C)C4)n1	10	147*	78*	-59	-167	7
C[C@H]1[C@H](C)OC(=O)C[C@H](O)C[C@H](O)C[C@H](O)CC[C@H](O)[C@H](O)CC(=O)C[C@H](O)[C@H](C(=O)O)[C@H](O)C[C@H](O[C@H]2O[C@@H](C)[C@H](O)[C@@H](N)[C@@H]2O)C=CC=CC=CC=CCCC=CC=C[C@@](C)(O)[C@H]1O	20	.	.	.	.	44*
COC(=O)c1cc([N+](=O)[O-])c(-n2ccnc2)c([N+](=O)[O-])c1	63*	-1	4	1	18	5
COc1ccc(CC(=O)Nc2nn(C)c3nc4c(C)cccc4cc23)cc1	-22	.	.	-4	-21	48*
SMILES	EP2 mod	NPY Y1 blocker	NPY-Y2 antag	NPY2 pot ag	NPY-Y1 PAM-ag	EP2 antag
COC(=O)c1ccc(NC(=O)c2ccc(N(C)S(C)(=O)=O)cc2)cc1	-6	0	-1	-18	3	113*
CCCC(c1nnnn1C1CCCC1)N(Cc1cc2cc(OCC)ccc2[nH]c1=O)C1CCCC1 (configuration not stated)	31	.	.	.	.	10
CCC(=O)Nc1c(C#N)c2nc3ccccc3nc2n1C1CCCCC1	17	6	3	-4	-22	3
O=C(N/N=C/c1cccc([N+](=O)[O-])c1)c1cc(-c2ccc3c4c(cccc24)CC3)n[nH]1	-8	-5	0	24	2	24
Cc1c(CN2CCN(C)CC2)c(O)n(CCO)c(=O)c1C#N	-21	.	.	.	.	11
Nc1ccccc1Sc1ccccc1[N+](=O)[O-]	61*	2	-2	0	11	11
CC1(C)CC(=O)C2=C(C1)OC1=C(C(=O)CC(C)(C)C1)C2c1ccc(O)cc1O	-39	-1	1	18	17	98*
CCc1ccc2[nH]c(=O)c(CN(CC3CCCO3)C(=S)NC3CCCCC3)cc2c1 (configuration not stated)	82*	.	.	.	.	10
COc1ccc2cc(C)c3nn(CC(=O)N4CCCCC4)c(=O)n3c2c1	-83	.	.	.	.	13
CCOC(=O)c1c(NC(=O)c2ccc(N3C(=O)[C@@H]4[C@H](C3=O)[C@H]3C=C[C@@H]4C3)cc2)sc2c1CCCC2	39	0	1	1	3	5
O=C(Nc1ccc(Cl)cc1)NC1CC2CCCC(C1)N2Cc1ccco1 (configuration not stated)	-99	.	.	.	.	24
CCCCCCCCOC(=O)C1=C(C)Nc2nnnn2C1c1cccs1 (configuration not stated)	66*	3	3	0	-34	3
Cc1cccn2c(CNCC3(c4ccccc4)CCCC3)c(C(=O)N3CCOCC3)nc12	12	20*	.	12	8	7
CC(=O)Nc1ccc(C(=O)c2ccccc2)cc1	0	0	9	0	-7	5
CN(C)c1ccc(NC(=O)CSc2nc(N)c(C(=O)Nc3ccc(N(C)C)cc3)s2)cc1	-43	-13	-1	15	47	41*
Cc1ccc(NC(=O)c2cccs2)cc1NC(=O)Cc1ccccc1	-6	.	.	.	.	13
CC1CCN(S(=O)(=O)c2cccc(C(=O)Oc3ccc([N+](=O)[O-])cc3)c2)CC1	-95	1	3	5	-13	40*
O=C(Nc1cc(Cl)ccc1Cl)c1cccs1	8	.	.	.	.	14
COn1c(SCc2cccc(Cl)c2)nc2ccccc2c1=O	24	22*	17*	-5	-56	2
Cc1cccc(C)c1NC(=O)CCCSc1nnc(-c2ccc(F)cc2)n1-c1ccccc1	27	8	5	7	-18	3
COc1ccccc1NC(=O)c1ccc2c(c1)N(Cc1cc(C)ccc1C)C(=O)C(C)(C)O2	64*	.	.	.	.	15
COC(=O)c1ccccc1NC(=O)C12CC3CC(C1)CC(n1cnc(Cl)n1)(C3)C2	62*	4	2	7	-25	12
COc1cccc(-n2c(SCC(=O)Nc3cccc(C)c3C)nnc2-c2ccccn2)c1	-3	.	.	.	.	7

Screening results: PubChem, several laboratories
